Active and inactive are the calls of the source. The rule behind the calls is not given here.
Legend:
[1] = test system: MCF7/6; assay: Antiinvasive activity against human MCF7/6 cells assessed as occupying less than half of original amount of heart tissue at 1 umol/L after 8 days by hematoxylin and eosin staining assay; format: functional, cell-based
How it was run: (§1)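 Precultured heart fragments from 9-day-old chick embryos (0.4 mm diameter) were paired with MCF-7/6 aggregates (0.2 mm). Pairs sat overnight at 37 °C on semi-solid agar, then spun 8 days in suspension (37 °C, 120 rpm, 10% CO₂) with compound added in DMSO. Runs were usually in duplicate; 10 µmol/L often single. 7 µm sections were scored histologically for invasion grade 0–IV, with alternate sections stained with 5D10 antibody.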

[2] = Antiinvasive activity against human MCF7/6 cells assessed as minimum log concentration required to show activity after 8 days by hematoxylin and eosin staining-based chick heart invasion assay; format: functional; parameters: unit: log(µmol/L)
How it was run: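 Confronting cultures were set up as chick heart fragments (9-day embryos) plus MCF-7/6 aggregates, 8 days at 37 °C. Compound was dosed in DMSO at 10, 1, 0.1 and 0.01 µmol/L, in duplicate, and grades were scored histologically. c_min is the lowest concentration where both repeats gave grade I or II; inconclusive cases were repeated. A single active repeat counted if all repeats at 10-fold higher were active. The value is reported as log c_min.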

[3] = test system: MCF7/6; assay: Antiinvasive activity against human MCF7/6 cells assessed as occupying less than half of original amount of heart tissue at 0.1 umol/L after 8 days by hematoxylin and eosin staining assay; format: functional, cell-based; how it was run: as §1
[4] = test system: MCF7/6; assay: Antiinvasive activity against human MCF7/6 cells assessed as precultured chick heart tissue fragment attachment without occupying heart tissue and outermost fibroblastic cell layer at 10 umol/L after 8 days by hematoxylin and eosin staining assay; format: functional, cell-based; how it was run: as §1
[5] = test system: MCF7/6; assay: Antiinvasive activity against human MCF7/6 cells assessed as occupying more than half of original amount of chick precultured heart tissue fragment at 10 umol/L after 8 days by hematoxylin and eosin staining assay; format: functional, cell-based; how it was run: as §1
[6] = test system: MCF7/6; assay: Antiinvasive activity against human MCF7/6 cells assessed as decrease in occupying outer fibroblast-like and myoblast cell layers at 0.1 umol/L after 8 days by hematoxylin and eosin staining assay; format: functional, cell-based; how it was run: as §1
[7] = test system: MCF7/6; assay: Antiinvasive activity against human MCF7/6 cells assessed as chick precultured heart tissue fragment attachment without occupying heart tissue and outermost fibroblastic cell layer at 0.1 umol/L after 8 days by hematoxylin and eosin staining assay; format: functional, cell-based; how it was run: as §1
[8] = test system: MCF7/6; assay: Antiinvasive activity against human MCF7/6 cells assessed as decrease in occupying outer fibroblast-like and myoblast cell layers at 1 umol/L after 8 days by hematoxylin and eosin staining assay; format: functional, cell-based; how it was run: as §1
[9] = test system: MCF7/6; assay: Antiinvasive activity against human MCF7/6 cells assessed as occupying less than half of original amount of chick precultured heart tissue fragment at 10 umol/L after 8 days by hematoxylin and eosin staining assay; format: functional, cell-based; how it was run: as §1
[10] = test system: MCF7/6; assay: Antiinvasive activity against human MCF7/6 cells assessed as precultured chick heart tissue fragment attachment without occupying heart tissue and outermost fibroblastic cell layers at 1 umol/L after 8 days by hematoxylin and eosin staining assay; format: functional, cell-based; how it was run: as §1
[11] = test system: MCF7/6; assay: Antiinvasive activity against human MCF7/6 cells assessed as decrease in occupying outer fibroblast-like and myoblast cell layers at 0.01 umol/L after 8 days by hematoxylin and eosin staining assay; format: functional, cell-based; how it was run: as §1
[12] = test system: MCF7/6; assay: Antiinvasive activity against human MCF7/6 cells assessed as decrease in occupying outer fibroblast-like and myoblast cell layers at 10 umol/L after 8 days by hematoxylin and eosin staining assay; format: functional, cell-based; how it was run: as §1

| Structure (SMILES) | logMEC [2] | Activity [3] | Activity [6] | Activity [8] | Activity [11] | Activity [12] | other results |
| --- | --- | --- | --- | --- | --- | --- | --- |
| COc1cc(/C=C\c2ccc(F)cc2)cc(OC)c1OC | 1 | inactive |  |  |  |  | Activity [1]: inactive; Activity [4]: Active |
| COc1ccc(/C=C/c2ccccc2)cc1 | -1 |  | Active |  |  |  | Activity [5]: inactive; Activity [7]: Active |
| C(=C\c1ccccc1)/c1ccccc1 | -1 |  | Active | Active |  |  | Activity [9]: inactive; Activity [10]: Active |
| COc1ccc(/C=C/c2ccc(F)cc2)cc1 | -2 |  | Active |  | Active | Active |  |
| COc1cc(/C=C\c2ccccc2)cc(OC)c1OC | -2 |  | Active | Active | Active | Active | Activity [10]: Active |
| Fc1ccc(/C=C\c2ccccc2)cc1 | -2 |  |  |  | Active |  |  |
| Fc1ccc(/C=C/c2ccccc2)cc1 |  | inactive |  | Active |  |  |  |
| COc1cc(/C=C/c2ccccc2)cc(OC)c1OC | -1 |  |  |  |  | Active |  |
| Fc1ccc(/C=C/c2ccc(F)cc2)cc1 | -2 |  | Active |  | Active | Active |  |
| COc1cc(/C=C/c2ccc(F)cc2)cc(OC)c1OC | 0 | inactive |  |  |  | Active |  |

From ChEMBL document CHEMBL3108707, “Design, synthesis and structure-activity relationships of some novel, highly potent anti-invasive (E)- and (Z)-stilbenes” (2013)
